Measurements taken from the EternaBench riboswitch data.

Tested on: MS2 coat protein
Assay: apparent Kd, MS2 coat protein; higher = weaker binding; RNA-MaP array; FMN 200 µM where present
Method in brief: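 Green signal was scaled to red-channel RNA signal and control-cluster median Fmax, and the apparent Kd was taken as the median of filtered per-cluster binding-curve fits. The binding series used SNAP-549-labelled MS2 coat protein from 0.7 or 1.5 nM, doubling to 3 µM, on designs transcribed by stalled E. coli RNA polymerase on Illumina sequencing-chip clusters. Each series ran without and then with constant ligand in 100 mM Tris-HCl pH 7.5, 80 mM KCl, 4 mM MgCl2, BSA, DTT, yeast tRNA and Tween-20.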

[1] = designed as: OFF switch for flavin mononucleotide, no ligand
[2] = ligand present: flavin mononucleotide, designed as: OFF switch for flavin mononucleotide
[3] = designed as: ON switch for flavin mononucleotide, no ligand
[4] = ligand present: flavin mononucleotide, designed as: ON switch for flavin mononucleotide

For “CGAUGACACAGUCAUCCAAUACGAACAUGAGGAUCACCCAUGUAGGAUAUGGUACUCACAGAGUAGCAGAAGGACAUGUGCCUU”, the “apparent Kd” value [1] was 72.8 nM and the “apparent Kd” value [2] was 158 nM.
In the case of “ACAUGAGGAUCACCCAUGUAUUACAUGGUUAAGUUUAUUAACAGAAGGCGAAAAUACCAAUUGAUCGAGGAUAUGUAAUCAAUU”, the “apparent Kd” value [1] is reported as 33.8 nM and the “apparent Kd” value [2] is reported as 43.2 nM.
“UGUGCGUUGAUCUUCGAUCGGAGUACAUGAGGAUCACCCAUGUAGGAUAUUCAAAGACGCAGAUAGGAGAAGGACAUCGGAUUA” was tested, and the “apparent Kd” value [1] was 9.63 nM and the “apparent Kd” value [2] was 8.83 nM.
“CGGAAUUGUACAGGAUAUGAGGGUGCCUGAGCCUCAGAAGGGUAGACCGACAUGAGGAUCACCCAUGUAUGUGGAUAACGUCCG” was tested, and the “apparent Kd” value [3] was 75.5 nM and the “apparent Kd” value [4] was 336 nM.
“GCAUUGAUAACAGGAUAUAUGUUUCCUACAUGAGGAUCACCCAUGUAGGUGAUCAGCCGCGAAAAGUAGAAGGGUUAUCAAUGC” was tested, and the “apparent Kd” value [3] was 18 nM and the “apparent Kd” value [4] was 16.7 nM.
For “UCCUUGGUACAGAAGGACCGAGCUCAGUAGCAGGUAGGAUAUGUACAUGAGGAUCACCCAUGUCAGCGGUAAUUACCAGUUUUC”, the “apparent Kd” value [1] was 57.5 nM and the “apparent Kd” value [2] was 24.2 nM.
“UCCUGGCGAGGAUAUACAAUGUUUUUCACGUUUUGUUUCGAACAUGAGGAUCACCCAUGUAGAAGGUGCUACUG” was tested, and the “apparent Kd” value [1] was 53.2 nM and the “apparent Kd” value [2] was 44.7 nM.
In the case of “UCAGGCUUCGAGAAGGACAUGAGGAUCACCCAUGUUAGUGUGAAGCAGCCGUGAGGCUGCAUCAUGUAGGAUAUCGGAGUCUGC”, the “apparent Kd” value [1] is reported as 25.5 nM and the “apparent Kd” value [2] is reported as 189 nM.
With “UCAUUUACCACAGGAUAUAUUCAUAUACAGUUGUUUGGCUCUUACAUGUUAGUAGAAGGGUGCAACAUGAGGAUCACCCAUGUA” the “apparent Kd” value [3] was 298 nM and the “apparent Kd” value [4] was 163 nM.
In the case of “AUUACCAGAGGAUAUGCGAGGGUGUACCUCCCACAGCGAACACAUGAGGAUCACCCAUGUAGAAGGCUGAACAU”, the “apparent Kd” value [1] is reported as 38.9 nM and the “apparent Kd” value [2] is reported as 33 nM.
For “CCCGUGUUAGGAUAUACGGCACACCUGCCAGCAGGUGUAUAGUAGAAGGAACAUGAGGAUCACCCAUGUAUAGC”, the “apparent Kd” value [1] was 38.1 nM and the “apparent Kd” value [2] was 36 nM.
In the case of “GGGUAACAUGAGGAUCACCCAUGUGAGGAUAUCCUAGGGAUGGAAGCCCGGCCAACCAGGAGAAGGUACUAAAG”, the “apparent Kd” value [1] is reported as 83.2 nM and the “apparent Kd” value [2] is reported as 89.7 nM.
For “GACAUGAGGAUCACCCAUGUCCAUGCAAGAGUAGUUGAGACCAGAAGGACCGUGCGGAAUGCAGGGUAGGAUAUGGAGCCCUCA”, the “apparent Kd” value [3] was 36.8 nM and the “apparent Kd” value [4] was 9.38 nM.
In the case of “GCUGCAUAGGCAGGAUAUGCAACAAUGAGAUGAAAAUACAUCUCAUUGACAUGAGGAUCACCCAUGUAGAAGGGCCUGUGCAGU”, the “apparent Kd” value [1] is reported as 16.3 nM and the “apparent Kd” value [2] is reported as 18.9 nM.
“ACAAGACAUGAGGAUCACCCAUGUAAAGAAAACGCAGGAUAUGCAAAAAAAUUCAUGGGUGCAGAAGGGCGAAAAA” was tested, and the “apparent Kd” value [3] was 68.1 nM and the “apparent Kd” value [4] was 322 nM.
For “ACUUUAUAUGAGAAGGUGAAGUGGAAACAUGAGGAUCACCCAUGUAAUACGAAGCGUAUUUUUAUCAAGGAUAUCAUAUAAAGA”, the “apparent Kd” value [3] was 10.8 nM and the “apparent Kd” value [4] was 8.81 nM.
“GGGUACAUCGGAGGAUAUCAUGUAAAUACAUGAGGAUCACCCAUGUCGAUGGACACAUCGGAGAUUGAGAAGGCCGAUGUACCG” was tested, and the “apparent Kd” value [3] was 14.5 nM and the “apparent Kd” value [4] was 5.27 nM.
“GUCAGCUCGUGAGGAUAUACAUGUGCUGGAAACAGCAUUAAAUUUUUCACAUGAGGAUCACCCAUGUAGAAGGCACGAGCUGAU” was tested, and the “apparent Kd” value [1] was 17.3 nM and the “apparent Kd” value [2] was 39.1 nM.
In the case of “CCUGUCAGAGGAUAUGCAUCAGGGCUAUCCUCUAUCGCAGAACAUGAGGAUCACCCAUGUAGAAGGCUGUCAAA”, the “apparent Kd” value [1] is reported as 29.9 nM and the “apparent Kd” value [2] is reported as 23.6 nM.
In the case of “AAAAAGUGAGGAUAUACGCUGUGGAGUAGACACAACCAGACGUAGAAGGCACAUGAGGAUCACCCAUGUCCAAA”, the “apparent Kd” value [1] is reported as 24.9 nM and the “apparent Kd” value [2] is reported as 51.9 nM.
With “GUACAGAAGGAGAAGGGCUAGGAGGUCCAGCUUAUGUGUGUUGCAACAUGAGGAUCACCCAUGUAGCAGGAUAUCCUUUGUACA” the “apparent Kd” value [1] was 41.1 nM and the “apparent Kd” value [2] was 440 nM.
“AGGAGACAUGAGGAUCACCCAUGUGCGAGGUGAAGAGGAUAUAGAAGAAGAAGAAAGAAACUAGAAGGCUUAAAAA” was tested, and the “apparent Kd” value [3] was 220 nM and the “apparent Kd” value [4] was 244 nM.
In the case of “AACAUGUGAGGAUAUGUCACAUGGCUCUUCGGAGCAAGAUGACAGAAGGCACAUGAGGAUCACCCAUGUGCAUC”, the “apparent Kd” value [1] is reported as 13.8 nM and the “apparent Kd” value [2] is reported as 22.6 nM.
“CCGGCUGCUGUGAGGAUAUGCCUGUGGGUGCGUGGGUAGAAGGCACAUGAGGAUCACCCAUGUCCUGCGGCUCG” was tested, and the “apparent Kd” value [1] was 501 nM and the “apparent Kd” value [2] was 327 nM.
For “UAAGACUAGCAUUGGUAUCUCCACAUGAGGAUCACCCAUGUCUAGGAUAUGAGCAGCAAAGCUGCUUAGAAGGAGACGCUAGUC”, the “apparent Kd” value [1] was 8.47 nM and the “apparent Kd” value [2] was 12.6 nM.
With “AAUUAUUUUUGAGGAUAUGGUGGUGAAACACCACCAGAAGGCGGAAUAAACAUGAGGAUCACCCAUGUGAGCCUGAUGCUUAUG” the “apparent Kd” value [1] was 21.3 nM and the “apparent Kd” value [2] was 40.5 nM.
“CCUUUGCUAUAUACAUGAGGAUCACCCAUGUCCACUGACAGACAGGAUAUCCUUAGAAACUAGCAGGAGAAGGGUCAGUCAUAC” was tested, and the “apparent Kd” value [3] was 263 nM and the “apparent Kd” value [4] was 328 nM.
“GUCAGACGAGGAUAUAGAUUUAAGUACAUGAGGAUCACCCAUGUACACAUGUAUUUAGAUUUAGAAGGCGUCUGAC” was tested, and the “apparent Kd” value [1] was 594 nM and the “apparent Kd” value [2] was 700 nM.
“UUCAUGUUAGGAUAUUCCGCCACAGAGAAAGUCUGUGGAAUGAAGAAGGGACAUGAGGAUCACCCAUGUUCCAA” was tested, and the “apparent Kd” value [1] was 15.1 nM and the “apparent Kd” value [2] was 15.9 nM.
“AGUAACAGAGGAUAUACUGUUUUAUGUGUUUAUUAUUUUAAACAUGAGGAUCACCCAUGUAGAAGGCUGAAUAA” was tested, and the “apparent Kd” value [1] was 49.7 nM and the “apparent Kd” value [2] was 40.4 nM.
In the case of “AGGAAGUGAGGAUAUGCAGUGGCUUGUAGACGCAAGCACUUGUAGAAGGCACAUGAGGAUCACCCAUGUUUAAA”, the “apparent Kd” value [1] is reported as 30.8 nM and the “apparent Kd” value [2] is reported as 37.3 nM.
“CCGAUAAUAGGACAGGAUAUGACUGUCGUCACAUGAGGAUCACCCAUGUCCCGGCAAUGCCACCGUUAGAAGGGUCCUAUCUCGA” was tested, and the “apparent Kd” value [3] was 14.9 nM and the “apparent Kd” value [4] was 14.6 nM.
With “ACUGGUCGAGGAUAUACGUGACGUGCUUCGGCACGAGGUCUACAUGAGGAUCACCCAUGUAGAAGGCGACCAGU” the “apparent Kd” value [1] was 17 nM and the “apparent Kd” value [2] was 53.9 nM.
With “AGAUGACAAGGAUAUACUCGGGAUGCUAGUCGCGAAGAAGCACAUGAGGAUCACCCAUGUAGAAGGUGUAAGAA” the “apparent Kd” value [1] was 122 nM and the “apparent Kd” value [2] was 128 nM.
In the case of “CAACUGUGAGGAUAUGGUGAGUAGUGCCUGAGCGCUGCUCACCAGAAGGCACAUGAGGAUCACCCAUGUAUAAC”, the “apparent Kd” value [1] is reported as 42.9 nM and the “apparent Kd” value [2] is reported as 176 nM.
In the case of “CGAUAACAUAGUUAUCCGUAACGUACAUGAGGAUCACCCAUGUAGGAUAUGUUACUAAACUAGUAACAGAAGGACAUGAGUAUU”, the “apparent Kd” value [1] is reported as 54.9 nM and the “apparent Kd” value [2] is reported as 315 nM.
For “UUGUGCAAAGGAUAUACGUCCGACCUCGUGGAACUGAGAAUACAUGAGGAUCACCCAUGUAGAAGGUUGCCGAG”, the “apparent Kd” value [1] was 11.7 nM and the “apparent Kd” value [2] was 15.1 nM.
With “GAAUUCGCAUGAGGAUAUGCACUCAUUUCAUGUGCAGAAGGUAUUUCAUUAGACAUGAGGAUCACCCAUGUAUUGGUCAUUAAC” the “apparent Kd” value [3] was 19.3 nM and the “apparent Kd” value [4] was 14.7 nM.
In the case of “UUUUUAUUUAUAGGAUAUGGAAACAUGAGGAUCACCCAUGUAUGAUAAGAUAAAUUAUGAUAUAGCCAGAAGGAUAUUAUUUUU”, the “apparent Kd” value [3] is reported as 28.5 nM and the “apparent Kd” value [4] is reported as 35.9 nM.
In the case of “GGAGCACACAUUCACAUGAGGAUCACCCAUGUCAAAAGACAUGAGGAUAUGGAUCCGAAAAGGAUCCAGAAGGCAUGGUGCUCC”, the “apparent Kd” value [3] is reported as 483 nM and the “apparent Kd” value [4] is reported as 25.5 nM.
For “UUUGGGUGGCUGGAGGAUAUUCUAGUGGUUACAUGAGGAUCACCCAUGUGUCGCGCGGUUCGCGAGGAGAAGGCUGGCGGCCGUU”, the “apparent Kd” value [3] was 166 nM and the “apparent Kd” value [4] was 46.2 nM.
In the case of “GGCUGGUGACAGCAUCCAUCAAAACAUGAGGAUCACCCAUGUAGAAGGCUGUACGGUUACCGUACAGAGGAUAUACAAUGAUGG”, the “apparent Kd” value [1] is reported as 6.96 nM and the “apparent Kd” value [2] is reported as 9.46 nM.
